In brackets after ≈: the same amount, converted by molar mass.
Columns and labels:
[1] = Antioxidant activity assessed as inhibition of DPPH radical activity at 1 uM measured after 30 mins under dark conditions by spectrophotometric analysis relative to control; assay type: functional
[2] = tested on: HT-29; assay: Effect on oxidative stress in human HT-29 cells assessed as intracellular ROS level at 1 uM after overnight incubation by DCFH-DA staining based fluorescence assay relative to control; assay type: functional
Method in brief: (§1)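 Cells grown in DMEM+glutamax, 1% NEAA, 1% P/S, 10% FBS; seeded 20000/well, treated at confluency overnight in serum-free medium, DMSO under 0.1% final. Loaded with 20 μM DCFH-DA 30 min at 37 °C, 10% CO2; washed, phenol red-free medium 1 h, then serum-free medium; fluorescence ex 485/em 535 nm. Percent of untreated; two-tailed unequal-variance t-test, n≥6.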

[3] = tested on: EA.hy 926; assay: Effect on oxidative stress in human EAhy926 cells assessed as intracellular ROS level at 10 uM after overnight incubation by DCFH-DA staining based fluorescence assay relative to control; assay type: functional; method in brief: as §1
[4] = tested on: EA.hy 926; assay: Effect on oxidative stress in human EAhy926 cells assessed as intracellular ROS level at 1 uM after overnight incubation by DCFH-DA staining based fluorescence assay relative to control; assay type: functional; method in brief: as §1
[5] = Growth inhibition of undifferentiated human Caco2 cells measured after 72 hrs by SRB assay; assay type: functional, cell-based; settings: Caco-2, 72 h
Method in brief: (§2)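 20000 cells/well treated after 1 day at 1, 5, 10, 25 μM, serum-free, for 3 days. Fixed with 50% TCA 1 h at 4 °C, stained 30 min with 0.4% sulforhodamine B in 1% acetic acid, rinsed with 1% acetic acid, dye dissolved in 10 mM Tris, absorbance 490 nm; triplicate; IC50 derived.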

[6] = Growth inhibition of differentiated human Caco2 cells assessed as mitochondrial activity measured after 72 hrs by MTT assay; assay type: cell-based; settings: Caco-2, 72 h
Method in brief: (§3)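 Seeded 20000 cells/well in DMEM+glutamax, NEAA, P/S, FBS; after 1 day treated 1, 5, 10, 25 μM in serum-free medium (DMSO under 0.1%) for 3 days. MTT (5 mg/ml in PBS) 2 h at 37 °C, 10% CO2 in dark; formazan dissolved in DMSO, absorbance 570 nm; triplicate; IC50 derived.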

[7] = Growth inhibition of human EAhy926 cells measured after 72 hrs by SRB assay; assay type: cell-based; settings: EA.hy 926, 72 h; method in brief: as §2
[8] = Solubility of the compound in serum-free DMEM assessed as compound concentration required for crystal formation measured after 1 day by microscopic analysis; assay type: physicochemical; settings: 24 h
Method in brief: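 Compound at 0, 0.5, 1, 5, 10, 25 and 50 μM in serum-free DMEM incubated 1 day at 37 °C, 10% CO2, then examined for crystal formation.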

[9] = tested on: CHO; assay: Effect on oxidative stress in CHO cells assessed as intracellular ROS level at 10 uM after overnight incubation by DCFH-DA staining based fluorescence assay relative to control; assay type: functional, Cricetulus griseus; method in brief: as §1
[10] = Growth inhibition of human HT-29 cells assessed as mitochondrial activity measured after 72 hrs by MTT assay; assay type: functional, cell-based; settings: HT-29, 72 h; method in brief: as §3
[11] = tested on: HT-29; assay: Effect on oxidative stress in human HT-29 cells assessed as intracellular ROS level at 10 uM after overnight incubation by DCFH-DA staining based fluorescence assay relative to control; assay type: functional; method in brief: as §1
[12] = tested on: Caco-2; assay: Effect on oxidative stress in undifferentiated human Caco2 cells assessed as intracellular ROS level at 1 uM after overnight incubation by DCFH-DA staining based fluorescence assay relative to control; assay type: functional; method in brief: as §1
[13] = tested on: CHO; assay: Effect on oxidative stress in CHO cells assessed as intracellular ROS level at 1 uM after overnight incubation by DCFH-DA staining based fluorescence assay relative to control; assay type: functional, Cricetulus griseus; method in brief: as §1
[14] = Antioxidant activity assessed as trolox equivalent of ferric ion reducing activity using Fe3+-TPTZ by measuring Fe2+-TPTZ formation after 4 mins by UV-vis spectrophotometry based FRAP assay; assay type: functional
Method in brief: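 FRAP reagent: 300 mM acetate buffer, 10 mM TPTZ in ethanol and 20 mM FeCl3 (in dilute HCl) combined 10:1:1, TPTZ and iron freshly made. Sample mixed 1:9 with reagent; absorbance 593 nm after 4 min. Expressed as trolox equivalents per μM from slope of linear plot versus analog concentration.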

[15] = Growth inhibition of CHOK1 cells measured after 72 hrs by SRB assay; assay type: functional, cell-based; settings: Cricetulus griseus, CHO-K1, 72 h; method in brief: as §2
[16] = Growth inhibition of CHOK1 cells assessed as mitochondrial activity measured after 72 hrs by MTT assay; assay type: functional, cell-based; settings: Cricetulus griseus, CHO-K1, 72 h; method in brief: as §3
[17] = tested on: Caco-2; assay: Effect on oxidative stress in undifferentiated human Caco2 cells assessed as intracellular ROS level at 10 uM after overnight incubation by DCFH-DA staining based fluorescence assay relative to control; assay type: functional; method in brief: as §1
[18] = Growth inhibition of human EAhy926 cells assessed as mitochondrial activity measured after 72 hrs by MTT assay; assay type: cell-based; settings: EA.hy 926, 72 h; method in brief: as §3
[19] = Growth inhibition of undifferentiated human Caco2 cells assessed as mitochondrial activity measured after 72 hrs by MTT assay; assay type: functional, cell-based; settings: Caco-2, 72 h; method in brief: as §3
[20] = Growth inhibition of human HT-29 cells measured after 72 hrs by SRB assay; assay type: functional, cell-based; settings: HT-29, 72 h; method in brief: as §2
[21] = Growth inhibition of differentiated human Caco2 cells measured after 72 hrs by SRB assay; assay type: cell-based; settings: Caco-2, 72 h; method in brief: as §2

solubility [8] [µM]	Structure (SMILES)	inhibition [1] [%]	Activity [2] [%]	Activity [3] [%]	Activity [4] [%]	IC50 [5] [µM]	IC50 [6] [µM]	IC50 [7] [µM]	Activity [9] [%]	IC50 [10] [µM]	Activity [11] [%]	Activity [12] [%]	Activity [13] [%]	Activity [14] [µMequiv/µM]	IC50 [15] [µM]	IC50 [16] [µM]	Activity [17] [%]	IC50 [18] [µM]	IC50 [19] [µM]	IC50 [20] [µM]	also measured
50 (≈ 21.2 µg/mL)	CCC(C)NC(=C\C(=O)/C=C/c1ccc(O)c(OC)c1)/C=C/c1ccc(O)c(OC)c1 (stereo not given)	0.13	99	184	85	> 25	> 25	> 25	112	> 25	90	91	107	1.08	> 25	> 25	66	> 25	> 25	22.3	IC50 [21]: > 25 µM
5 (≈ 2.54 µg/mL)	CCC(C)NC(=C\C(=O)/C=C/c1ccc(OC(C)=O)c(OC)c1)/C=C/c1ccc(OC(C)=O)c(OC)c1 (stereo not given)	0	92	105	68	24	> 25	> 25	92	> 25	89	95	88	0	> 25	> 25	86	> 25	> 25	> 25	IC50 [21]: > 25 µM
50 (≈ 20.5 µg/mL)	CCCNC(=C\C(=O)/C=C/c1ccc(O)c(OC)c1)/C=C/c1ccc(O)c(OC)c1	0.1	88	141	78	22	> 25	> 25	118	22.7	92	97	116	0.87	> 25	> 25	88	> 25	> 25	> 25	IC50 [21]: > 25 µM
5 (≈ 2.12 µg/mL)	CCCCNC(=C\C(=O)/C=C/c1ccc(O)c(OC)c1)/C=C/c1ccc(O)c(OC)c1	0.08	99	439	110	23.8	> 25	> 25	110	19.7	98	91	129	1.29	20.4	7	83	> 25	> 25	21.2	IC50 [21]: > 25 µM
5 (≈ 2.54 µg/mL)	COc1cc(/C=C/C(=O)/C=C(/C=C/c2ccc(OC(C)=O)c(OC)c2)NCC(C)C)ccc1OC(C)=O	0	95	240	104	> 25	> 25	> 25	111	> 25	96	96	111	0.04	> 25	> 25	77	> 25	> 25	> 25	IC50 [21]: > 25 µM
